Variants at the floor of the assay were thinned out.
B1: tRNA (parent)
chain: GUUCCGUUGGCGUAAUGGUAACGCGUCUCCCUCCUAAGGAGAAGACUGCGGGUUCGAGUCCCGUACGGAACG

Variants of: B1
Assay: yeast fitness relative to wild type (ratio to wild type); higher = fitter; tRNA-Arg(CCU), competitive growth, 37 C, YPD
Outline: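 Variants of the tRNA-Arg(CCU) gene, chemically synthesised with a 3% per-site mutation rate at 69 sites, were placed at the native genomic locus in Saccharomyces cerevisiae. The pooled strains were competed in YPD at 37°C for 24 hours in six parallel replicates. Gene amplicons from the start population and from each end population were read by 100-nucleotide paired-end sequencing. Darwinian fitness relative to wild type came from changes in genotype frequencies; genotypes needed ≥ 100 starting reads, and estimates < 0.5 were set to 0.5.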
With GUUACGUUGGCGUAAUGGUAACGCGUCUCCCUCCUAACGAGAAGACUGCGGGUUCGAGUCCCGUACGGAACG [C4A G38C] the yeast fitness was 0.652.
In the case of GUUACGUUGGCGUAAUGGUAACACGUCACCCUCCUAAGGAGAAGACUGCGGGUUCGAGUCCCGUACGGAACG [C4A G23A U28A], the yeast fitness is reported as no more than 0.5.
GUUGCGUUGGCGUAAUGGUAACGCGUCUCCCUCCUAAGGAGAAGACUGCGGGUUCGAGUCCCGUACGGAACG [C4G] showed a yeast fitness of 1.01.
With GUUACGUUGGCGUAAGGGUAACGCGUCUCACUCCUAAGGAGAAGACUGCGGGUUCGAGUCCCGUACGGAACG [C4A U16G C30A] the yeast fitness was 0.62.
GUUACGUUGGCGUAAUGGUAACGCGUCUCCCUCCUAAGGAGAAGACUGCGCGUUCGAGUCCCGUACGGAACG [C4A G51C] showed a yeast fitness of 0.547.
GUUACGUUGGCGUAAUGGUAACGCGGCUGCCUCCUAAGGAGAAGACGGCGGGUUCGAGGCCCGUACGGAACG [C4A U26G C29G U47G U59G] gave a yeast fitness of no more than 0.5.
For GUUACGUUGGCGUAAUGGUAACCUGUCUCCCUCCUAAGGAGAAGACUGCGGGUUCGAGUCCCGUGCGGAACG [C4A G23C C24U A65G], the yeast fitness was 0.556.
With GUUACGUUGGCGUAAUUGUAACGCGUCUCCCUCCUAAGGAGAAGAAUGCGGGUUCGAGUCCCGUACGGAACG [C4A G17U C46A] the yeast fitness was 0.645.
Variant GUUACGUUGGCGUAAAGGUAACGCGUCUCCCUCCUAAGGAGACGAUUGCGGGUUCGAGUCCCGUACGGAACG [C4A U16A A43C C46U] has a yeast fitness of no more than 0.5.
Variant GUUACGUUGGCGUAAUGGUAACGCGUCUCCCUCCUAAGGAGAAGACUCCGGGUUCGAGUCCCGUACGGAACG [C4A G48C] has a yeast fitness of 0.749.
Work on GUUACGUUGGCGUAAUGGUAACGCGUCUCCCUCCUAAGGAGAAGACUGCGGGUUCGAGUCCCGUACGCAACG [C4A G68C] yielded a yeast fitness of 0.808.
GUUACGUCGGCGUAAUGCUAACGCGUCUCCCUUCUAAGGAGAAGACUGCGGGUUCGAGUCCCGUACGGAACG [C4A U8C G18C C33U] gave a yeast fitness of no more than 0.5.
Work on GUUACGUUGGCGUAAUGGUAACGCGUCUCCCUCCUAAGGAGAAGACUGCGGGUUCGAGUCCCCUACGGAACG [C4A G63C] yielded a yeast fitness of 0.748.
For GUUACGUUGGCGUAAUGGUAACGCGUCUCCCCCCUAAGGAGAAGAAUGCGGGUUCGAGUCCCGUACGGAACG [C4A U32C C46A], the yeast fitness was 0.697.
Variant GUUACGUUGGCGUAAUGGCAACGCGUCUCCCUCCCAAGGAGAAGACUACGGGUUCGAGUCCCGUACGGAACG [C4A U19C U35C G48A] has a yeast fitness of no more than 0.5.
GUUGCGUUGGCGUGAUGGUAACGCGUCUCGCUCCUAAGGAGAAGACUGCGGGUUCGAGUCCCCUACGGAACG [C4G A14G C30G G63C] showed a yeast fitness of no more than 0.5.
For GUUACGUUGGCGUAAUGCUAACGCGUCUCCCUCCUAAGGAGAAGACUGCGGGUUCGAGUCCCGUACGGAACG [C4A G18C], the yeast fitness was 0.58.
For GUUACGUUGGCGUAAUGAUAACGCGUCUCCCUCCUAAGGAGAAGACUGCGGGUUCGAGUCCCGUACGGAACG [C4A G18A], the yeast fitness was 0.78.
With GUUACGUUGGCGUAAUGGUAACGCGUCUCCCUCCUAAGGAGAAGACUGCGGGUUCAAGUCCUGUACGGAACG [C4A G56A C62U] the yeast fitness was 0.626.
Work on GUUACGCUGGCGUAAUGGUAACGCGUCUCCCUCCUAAGGAAAAGACUGAGGGUCCGAGUCCCGUACGGAACG [C4A U7C G41A C49A U54C] yielded a yeast fitness of no more than 0.5.
GUUACGUUGGCGCAAUGGUAACCCGUCUCCCUCGUAAGGAGAAGGCUGCGGGCUCGAGUCCCGAACGGAACG [C4A U13C G23C C34G A45G U53C U64A] gave a yeast fitness of 0.675.
In the case of GUUACGUUGGCGUAAUGGGAACGCGUCUCCCUCCUCAGGAGAAGACUGCGGGUUCGAGUCCCGUACGGAACG [C4A U19G A36C], the yeast fitness is reported as 0.506.
With GUUACGUUGGCGUAAUGGUAACGCGUCUCCCUCCUAAGGACAAGACUGUGGGUUCGAGUCCCGUACGGAACG [C4A G41C C49U] the yeast fitness was no more than 0.5.
Variant GUUACGUAGGCCUAAUGGCAACGCGUCUCUCUCCUAAGGAGAAGACUGCGGGUUCGAGUCCCGUACGGAACG [C4A U8A G12C U19C C30U] has a yeast fitness of no more than 0.5.
For GUUACGUGGGCGUAAUGGUAACGCGUCUCCCUCCUAAGGAGAAGACUGCGGGUUCGAGUCCCGUACGGUACG [C4A U8G A69U], the yeast fitness was no more than 0.5.
Work on GUUACGUUGGCGGAAUGGUAACGUGUCUCCCUCCUAAGGAGGAGACUGCGGAUUCGAGUCCCGUACGGAACG [C4A U13G C24U A42G G52A] yielded a yeast fitness of 0.601.
GUUACGUUGGCGUAACGGUAACGCGUCUCCCUUCUAAGGAGGAGACUGCGGGUUCGAGUCCCGUACGGAACG [C4A U16C C33U A42G] showed a yeast fitness of no more than 0.5.
GUUACGUCGGCGUAAUGGUAACGGGUCUCCCUCCUAAGGAGAACACUGCGGGUUCGAGUCCCGUACGUAACG [C4A U8C C24G G44C G68U] gave a yeast fitness of no more than 0.5.
GUUACGUUGGCGUAAAGGUAACGCGUCUCCCUCCUAGGGAGAAGACUGCGGGUUCGAGUCCCGUACGGUACG [C4A U16A A37G A69U] gave a yeast fitness of no more than 0.5.
With GUUACGUUGGCGUAAUGGUAACACGUCACCCUCCUAAGGAGAAGACUACGGGUUCGAGUCCCGUACGGACCG [C4A G23A U28A G48A A70C] the yeast fitness was no more than 0.5.
With GUUACGUUGGCGUAAUGGUAACGCGUCUCCCUCCUAAGGAACAGACUGCCGGUUCGAGUCCCGUACGGAGCG [C4A G41A A42C G50C A70G] the yeast fitness was no more than 0.5.
With GUUACGUUGGCGUAAUGGUAACACGUCUCCCUCCUAAGGCGAAGACUGCGGGUUCGAGUCCCGUACGGAACG [C4A G23A A40C] the yeast fitness was no more than 0.5.
For GUUACGUUGGCGUAAUGCUAACGCGUCUCCCUCCUAAGGAGACGACUGCGGGUUCGAGUCCGGUCAGGAACG [C4A G18C A43C C62G A65C C66A], the yeast fitness was no more than 0.5.
With GUUACGUUGGCGUAAUGGUAACGCGUCUCCCUCCUAAGGAGAAGACCGCGGGUUCGAGUCCCGUACGGAACG [C4A U47C] the yeast fitness was 0.773.
With GUUACGUUGGCGUAAUGGUAACGCGUCGCCCUCCUAAGGAGAAGACUGCGGGUUCGAGUCCCGUACGGAACG [C4A U28G] the yeast fitness was 0.681.
GUUACGUUGGCGUAAUGGUAACGCGUCUCCCUCCCAAGGAGAAGACUCCGGGUUUAAGUCCCGUACGGAACG [C4A U35C G48C C55U G56A] gave a yeast fitness of 0.51.
GUUGCGUUGGCGUCAUGGUAACGCCUCUCCCCCCUAAGGAGAAGUCUGCGGGUUCGUGUCCCGUACGGAACG [C4G A14C G25C U32C A45U A57U] showed a yeast fitness of no more than 0.5.
In the case of GUUACGUUGGCGUAAUGGUAACGCGUCACCGUCCAAAGGAGAAGACAGCGGGUACGAGUCCCGUACGGAACG [C4A U28A C31G U35A U47A U54A], the yeast fitness is reported as no more than 0.5.

Reference: the RNAGym collection of RNA variant scans (doi:10.1126/science.aae0568)
